Compound activity deposited in PubChem BioAssay by several laboratories.
V-ATPase pH: regulators of yeast V-ATPase proton pumping, primary screen, pHLuorin cytosolic pH fluorescence. S. cerevisiae. response, % at 10 µM. 0.37% of 350,000 active. AID 504577, 2011; in the data active = response mostly above about 7.3%, no sharp cut-off; inactive = mostly below about 5.4%; also: actives read high
NRP1-CendR mod: modulators of CendR peptide binding to NRP-1, primary screen, biochemical, fluorescence polarization, uHTS. Neuropilin-1 (Homo sapiens), O14786. FAM-RPARPAR peptide binding to NRP-1. inhibition, % at 25 µM. 0.85% of 360,000 active;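 active = inhibition or corrected inhibition above about 18%, plus a signal ratio from 0.5 to 1.5, limit read from the data, passing the limit was not always enough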
Target sequence (O14786 whole entry, looked up): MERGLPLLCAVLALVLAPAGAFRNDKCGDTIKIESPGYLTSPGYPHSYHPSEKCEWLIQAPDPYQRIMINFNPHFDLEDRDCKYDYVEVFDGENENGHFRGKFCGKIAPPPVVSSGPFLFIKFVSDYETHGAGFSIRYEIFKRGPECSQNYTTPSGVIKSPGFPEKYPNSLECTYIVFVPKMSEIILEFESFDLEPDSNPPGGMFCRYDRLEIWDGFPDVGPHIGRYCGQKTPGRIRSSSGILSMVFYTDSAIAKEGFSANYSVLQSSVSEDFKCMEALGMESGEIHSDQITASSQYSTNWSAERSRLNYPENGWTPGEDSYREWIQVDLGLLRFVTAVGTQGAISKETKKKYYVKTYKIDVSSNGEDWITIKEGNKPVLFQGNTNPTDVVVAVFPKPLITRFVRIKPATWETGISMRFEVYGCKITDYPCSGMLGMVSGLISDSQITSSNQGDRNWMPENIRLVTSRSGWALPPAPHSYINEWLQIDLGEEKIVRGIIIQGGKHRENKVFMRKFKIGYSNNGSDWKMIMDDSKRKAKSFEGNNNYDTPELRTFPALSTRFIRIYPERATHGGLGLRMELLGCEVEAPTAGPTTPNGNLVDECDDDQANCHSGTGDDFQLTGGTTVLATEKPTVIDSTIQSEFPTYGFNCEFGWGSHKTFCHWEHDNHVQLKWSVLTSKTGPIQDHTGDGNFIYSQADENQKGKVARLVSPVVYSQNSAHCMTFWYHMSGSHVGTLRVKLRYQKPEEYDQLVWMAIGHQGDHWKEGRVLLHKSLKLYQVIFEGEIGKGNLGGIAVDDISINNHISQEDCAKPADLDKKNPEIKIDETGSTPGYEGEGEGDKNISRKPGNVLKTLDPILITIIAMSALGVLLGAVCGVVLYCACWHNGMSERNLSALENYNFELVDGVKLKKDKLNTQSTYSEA
ASAP1 GAP inh: inhibitors of human ASAP1 ArfGAP activity, primary screen, biochemical, fluorescence polarization | Arf-GAP with SH3 domain, ANK repeat and PH domain-containing protein 1 (Homo sapiens), … | ASAP1-stimulated ARF1 GTP hydrolysis, GDP FP detection | inhibition, % at 16.5 µM | 0.19% of 360,000 active; in the data active = inhibition above about 25%
ARFGAP1 inh: inhibitors of rat ARFGAP1 GAP activity, primary screen, biochemical, fluorescence polarization, GDP tracer. ADP-ribosylation factor GTPase-activating protein 1 (Rattus norvegicus), Q62848. Arfgap1-stimulated ARF1 GTP hydrolysis, GDP FP detection. inhibition, % at 16.5 µM. 0.26% of 360,000 active. AID 651572, 2012;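 active = inhibition above a per-plate limit, mean inhibition of low control wells plus 3 SD, cut at about 25% in these data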
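System: truncated rat Arfgap1 GAP domain / Medium: HEPES-based buffer, pH 7.5 / Also added: N-terminally truncated human ARF1-GTP substrate / Incubation: enzyme reaction 120 min at 25 °C after 20 min preincubation / Measured by: FP of antibody-bound GDP Alexa 633 tracer, ex 620/em 688 nm / Replicates: singlicate, each compound tested once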
Exocytosis inh: LAMP-1 surface exposure blockers, TALL-104 cells – cell-based, flow cytometry, MLPCN library, primary screen; TALL-104 LAMP-1 surface exposure; cells stimulated with thapsigargin and PMA; inhibition, % at 10 µM; 0.66% of 360,000 active; AID 651702, 2012;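 active = inhibition above about 55%, limit read from the data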
V-ATPase pH SP: yeast V-ATPase proton pumping modulators, confirmation, S. cerevisiae, pH-sensitive GFP, second cherry-pick. shares compounds with V-ATPase pH. response, % at 10 µM. 2% of 980 active. S. cerevisiae pHLuorin cytosolic pH, V-ATPase proton transport. AID 602197, 2012; in the data active = response above about 24%
Hits are given with their value; - = inactive; . = not tested or not shown. In the library only some 2.2% were active in any assay of this set; here they are far more common.

SMILES	V-ATPase pH	NRP1-CendR mod	ASAP1 GAP inh	ARFGAP1 inh	Exocytosis inh	V-ATPase pH SP
COc1ccc(N(CC(=O)N/N=C/c2cc(Br)c(C)o2)S(=O)(=O)c2ccc(NC(C)=O)cc2)cc1	10.7	-	-	-	-	-
Cc1cc(C)n(CCNC(=O)[C@@H](Cc2ccccc2)NC(=O)[C@H]2O[C@@H](n3ccc(=O)[nH]c3=O)[C@H](O)[C@@H]2O)n1	.	.	-	-	.	.
CCOC(=O)c1c(NC(=O)c2ccccc2N(C)S(=O)(=O)c2ccccc2)sc2c1CCCC2	-	-	-	-	-	.
CC(C)OC(=O)[C@@H](Cc1ccccc1)N[C@H](/C=C/c1ccccc1)[C@@H](O)Cc1ccccc1	.	.	-	-	.	.
CCCCCCCCCCCCNC[C@@H]1CSCCS(=O)(=O)N1	.	.	-	-	.	.
O=C1NC[C@@H](CCCCN2CCN(CCC3CCCCC3)C(=O)C2=O)N(Cc2ccccc2)C1=O	.	-	-	-	-	.
CSc1ncccc1C(=O)N1CCN(S(=O)(=O)c2ccc3ccccc3c2)CC1	10.3	-	-	-	-	-
Cc1noc(C)c1C(=O)N1CCCC(C(=O)c2cccc(OC(C)C)c2)C1 (centres undefined)	13	-	-	-	-	-
c1ccc(CCNC2=NCCCS2)cc1	-	-	-	-	-	-
Cc1ccnc(NS(=O)(=O)c2ccc(NC(=O)c3ccc(N4C(=O)CCC4=O)cc3)cc2)n1	12	-	-	-	-	-
COC(=O)[C@]12C[C@H](CC(=O)NCCCCc3ccccc3)C(=O)N(Cc3ccc4c(c3)OCO4)C1=C[C@H](COCc1ccccc1)O[C@@H]2C	.	.	-	-	.	.
CN1CCN(S(=O)(=O)c2cccc(C#N)c2)C(c2ccccc2)C1 (centres undefined)	12.4	-	-	-	-	-
COC(=O)C1=C(C)N(Cc2ccccc2C(F)(F)F)C(=NCC2CC2)NC1c1ccc(F)cc1 (centres undefined)	.	.	-	-	.	.
Nc1[nH]c(C(=O)c2ccccc2)c(-c2ccccc2[N+](=O)[O-])c1C(=O)NCCc1c[nH]c2ccccc12	.	.	-	-	.	.
CCOC(=O)c1nc2ccccc2c(=O)[nH]1	-	-	-	-	-	-
Cn1c(=O)oc2cc(S(=O)(=O)Nc3ccc(F)cc3)ccc21	7.4	-	-	-	-	-
O=C(NCc1cccnc1)c1cccc(S(=O)(=O)N2CCCC2)c1	-	-	-	-	-	.
Cc1ccc(OCC(O)CNC2CCCC2)c(C)c1 (centres undefined)	-	-	-	-	-	.
COc1ccc2c(c1)[nH]c1c(=O)n(CCCN3CCOCC3)cnc12	-	-	-	-	-	.
C[C@H](O)[C@@H]1CN2CCc3c([nH]c4c(-c5ccccc5)cccc34)[C@@H]2C[C@@H]1N(C)C(=O)NC1CCCCC1	.	.	-	-	.	.
C/C(=C/c1ccccc1)C(=O)N1CCC(C)CC1	11	-	-	-	-	-
CCN(CC)C(=O)C1=C(C)N(Cc2ccccc2)C(=O)C(CC(=O)NC2CCCC2)C1 (centres undefined)	7.1	-	-	-	-	-
CCN(CC)S(=O)(=O)c1ccc(-c2csc(C)n2)cc1	-	-	-	-	-	.
COc1ccc(/C=C2\CCn3c2nc2cc(C(=O)O)ccc2c3=O)cc1O	10	-	-	-	-	-
CCOC(=O)CSc1nc2ccccc2c(=O)[nH]1	10	-	-	-	-	-
SMILES	V-ATPase pH	NRP1-CendR mod	ASAP1 GAP inh	ARFGAP1 inh	Exocytosis inh	V-ATPase pH SP
C=C(C)CSc1nnc(-c2ccc(OC)c(OC)c2)n1N	8.7	-	-	-	-	-
Cc1nn(-c2ccc(F)cc2)c(C)c1/C=C/C(=O)N1CCNC(=O)C1	9.3	-	-	-	-	-
COCc1nnc(NC(=O)c2cccc(NC(=O)C(C)C)c2)s1	-	-	-	-	-	.
CCN1CCN(Cc2ccc(NC(=O)c3cc(NC(=O)c4ccc5n[nH]nc5c4)cc(OC)c3)cc2C(F)(F)F)CC1	-	-	-	-	-	.
Cc1cccnc1NC(=O)C(c1ccccc1)c1ccccc1	-	-	-	-	-	.
COc1cc(/C=C/C(=O)NC2CCCCC2)cc(OC)c1OC	8.8	-	-	-	-	-
O=C(CSc1nc(=O)n(CCCN2CCOCC2)c2c1CCCC2)Nc1ccc(F)cc1F	6.0	-	-	-	-	-
NNC(=O)CNC(=O)c1cccc(Br)c1	26	-	-	-	-	-
COc1ccc(CNCCC(c2ccc(OC(C)C)cc2)C(C)C)cc1OC (centres undefined)	-	-	-	-	-	.
Nc1cnn(C2OC(CO)C(O)C2O)c(=O)n1 (centres undefined)	7.8	-	-	-	-	-
c1ccc(CCNC2=NCCS2)cc1	-	-	-	-	-	.
Cc1ccc(NC(=O)c2cc(C(C)(C)C)nn2Cc2ccccc2)cc1	-	-	-	-	-	.
CCOC(=O)c1ccc(NC(=O)COc2ccccc2CNCCc2ccccc2)cc1	14	-	-	-	69	-
Cc1cc(NC(=O)CCc2c[nH]c3ccccc23)ccc1Oc1cccnc1	.	.	-	-	.	.
COC(=O)CCC(=O)N(C)CC1CCCN(CCc2cccc(C(F)(F)F)c2)C1 (centres undefined)	-	-	-	-	-	.
O=S(=O)(c1ccccc1)N1CCCc2nc(-c3ccccc3)ccc21	.	.	-	-	.	.
Cc1ccc(-c2ccc(SCC(=O)NC3CCCCC3)nn2)cc1	-	-	-	-	-	.
C=C1C(=O)O[C@@]23[C@H]1CC[C@@H](C)[C@@H]2CC[C@@]1(C)O[C@@H]31	23	-	.	.	-	-
CCOC(=O)N1CCN(C(=O)C[C@H]2C[C@@]3(C(=O)OC)C(=C[C@H](C(C)C)O[C@@H]3C3CC3)N(Cc3ccccc3)C2=O)CC1	.	.	-	-	.	.
C=CCNC(=O)/C(=C\c1ccc([N+](=O)[O-])cc1)NC(C)=O	13	-	-	-	-	-
Cc1[nH]c2ccccc2c1CC(=O)Nc1ccc(Nc2cccnc2)c(-c2cc(C(F)(F)F)cc(C(F)(F)F)c2)c1	.	.	-	-	.	.
Cc1cc2c(c(=O)n1Cc1cccnc1)C(c1ccc(F)cc1)C(C#N)=C(N)O2 (centres undefined)	12	-	-	-	-	-
O=C(c1ccc(C(=O)N2CCOCC2)s1)N1CCOCC1	-	-	-	-	-	.
CCC(NC(=O)c1ccc(C#CC2(O)CCCCC2)cc1)C(=O)O (centres undefined)	12	-	-	-	-	-
CNC(=O)COC(=O)/C=C/c1cccs1	9.0	-	-	-	-	-
COc1ccc(N2C(=O)c3[nH]nc(-c4ccccc4)c3C2c2cccc(C(F)(F)F)c2)cc1 (centres undefined)	.	.	-	-	.	.
